Results on four compounds are retold here after ChEMBL document CHEMBL4428053, “Application of a Parallel Synthetic Strategy in the Discovery of Biaryl Acyl Sulfonamides as Efficient and Selective NaV1.7 Inhibitors” (J Med Chem, 2016).

Data set [1] can be described thus: in vitro. The note with it: rat, liver microsomes. On the technique in general: Microsomes from liver hold many membrane-bound enzymes, among them those of drug oxidation.
Data set [2] addresses Sodium channel protein type 5 subunit alpha (Homo sapiens, UniProt Q14524). Kind of data set: Inhibition of human Nav1.5 expressed in HEK293 cells incubated for 3 to 5 mins at -50 mV holding potential by electrophysiology assay. Format: cell-based.
Data set [3] is described as follows: in vitro. The note with it: human, liver microsomes.
A short description of data set [4]: Clearance in Harlan rat at 1 mg/kg, iv by LC-MS/MS analysis. The note with it: in vivo. In kind it is ADME, organism-based. The gist of the method:
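Male fed rats. The IV dose was given in 100% DMSO. The oral dose was given in 1% Tween 80, 2% HPMC, 97% water/NaOH (pH 8.5).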

The nature of data set [5]: Protein binding in rat plasma at 5 uM after 45 mins by LC-MS/MS analysis. In kind it is ADME, cell-free. The note with it: read-out: PPB.
For data set [6], the target named is T1, Cytochrome P450 3A4 (Homo sapiens, UniProt P08684).
The target of data set [7] is Sodium channel protein type 9 subunit alpha (Homo sapiens, UniProt Q15858). The experiment in a line: Inhibition of human Nav1.7 expressed in HEK293 cells incubated for 3 to 5 mins at -125 mV holding potential by electrophysiology assay. In kind it is cell-based.
The target of data set [8] is T2, Cytochrome P450 2D6 (Homo sapiens, UniProt P10635).
The target of data set [9] is Voltage-gated inwardly rectifying potassium channel KCNH2 (Homo sapiens, UniProt Q12809).
In data set [10] the target is T1, Cytochrome P450 3A4. This is another data set of the same source.
Data set [11] addresses T3, Cytochrome P450 2C9 (Homo sapiens, UniProt P11712).
The target of data set [12] is T2, Cytochrome P450 2D6. This is another data set of the same source.
Data set [13] has as its target T3, Cytochrome P450 2C9. This is another data set of the same source.
The species named for a further data set is Homo sapiens. Kind of data set: Selectivity ratio of IC50 for human Nav1.5 expressed in HEK293 cells to human Nav1.7 expressed in HEK293 cells. In kind it is cell-based. The gist of the method:
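IC50s come from PatchXpress automated electrophysiology, and the ratio divides the hNav1.5 IC50 by the hNav1.7 IC50. For hNav1.7, cells were held at a voltage giving 20-50% channel inactivation. For hNav1.5, cells were held at -50 mV on the same platform.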

Usually microsomal CLint stands for a measure of how fast metabolising enzymes remove a compound, apart from limits set by blood flow. Low values mean greater metabolic stability, high ones faster metabolism. For orientation: IC50 means the point on the concentration scale where inhibition reaches its midpoint. A higher IC50 goes with weaker potency. As usually defined, the clearance is the volume of plasma or blood freed of the substance per unit of time. Broadly, the Ki is a dissociation constant, usually derived from enzyme kinetics or from competition with a known ligand.

Sodium channel protein type 9 subunit alpha, sequence (Q15858 whole entry): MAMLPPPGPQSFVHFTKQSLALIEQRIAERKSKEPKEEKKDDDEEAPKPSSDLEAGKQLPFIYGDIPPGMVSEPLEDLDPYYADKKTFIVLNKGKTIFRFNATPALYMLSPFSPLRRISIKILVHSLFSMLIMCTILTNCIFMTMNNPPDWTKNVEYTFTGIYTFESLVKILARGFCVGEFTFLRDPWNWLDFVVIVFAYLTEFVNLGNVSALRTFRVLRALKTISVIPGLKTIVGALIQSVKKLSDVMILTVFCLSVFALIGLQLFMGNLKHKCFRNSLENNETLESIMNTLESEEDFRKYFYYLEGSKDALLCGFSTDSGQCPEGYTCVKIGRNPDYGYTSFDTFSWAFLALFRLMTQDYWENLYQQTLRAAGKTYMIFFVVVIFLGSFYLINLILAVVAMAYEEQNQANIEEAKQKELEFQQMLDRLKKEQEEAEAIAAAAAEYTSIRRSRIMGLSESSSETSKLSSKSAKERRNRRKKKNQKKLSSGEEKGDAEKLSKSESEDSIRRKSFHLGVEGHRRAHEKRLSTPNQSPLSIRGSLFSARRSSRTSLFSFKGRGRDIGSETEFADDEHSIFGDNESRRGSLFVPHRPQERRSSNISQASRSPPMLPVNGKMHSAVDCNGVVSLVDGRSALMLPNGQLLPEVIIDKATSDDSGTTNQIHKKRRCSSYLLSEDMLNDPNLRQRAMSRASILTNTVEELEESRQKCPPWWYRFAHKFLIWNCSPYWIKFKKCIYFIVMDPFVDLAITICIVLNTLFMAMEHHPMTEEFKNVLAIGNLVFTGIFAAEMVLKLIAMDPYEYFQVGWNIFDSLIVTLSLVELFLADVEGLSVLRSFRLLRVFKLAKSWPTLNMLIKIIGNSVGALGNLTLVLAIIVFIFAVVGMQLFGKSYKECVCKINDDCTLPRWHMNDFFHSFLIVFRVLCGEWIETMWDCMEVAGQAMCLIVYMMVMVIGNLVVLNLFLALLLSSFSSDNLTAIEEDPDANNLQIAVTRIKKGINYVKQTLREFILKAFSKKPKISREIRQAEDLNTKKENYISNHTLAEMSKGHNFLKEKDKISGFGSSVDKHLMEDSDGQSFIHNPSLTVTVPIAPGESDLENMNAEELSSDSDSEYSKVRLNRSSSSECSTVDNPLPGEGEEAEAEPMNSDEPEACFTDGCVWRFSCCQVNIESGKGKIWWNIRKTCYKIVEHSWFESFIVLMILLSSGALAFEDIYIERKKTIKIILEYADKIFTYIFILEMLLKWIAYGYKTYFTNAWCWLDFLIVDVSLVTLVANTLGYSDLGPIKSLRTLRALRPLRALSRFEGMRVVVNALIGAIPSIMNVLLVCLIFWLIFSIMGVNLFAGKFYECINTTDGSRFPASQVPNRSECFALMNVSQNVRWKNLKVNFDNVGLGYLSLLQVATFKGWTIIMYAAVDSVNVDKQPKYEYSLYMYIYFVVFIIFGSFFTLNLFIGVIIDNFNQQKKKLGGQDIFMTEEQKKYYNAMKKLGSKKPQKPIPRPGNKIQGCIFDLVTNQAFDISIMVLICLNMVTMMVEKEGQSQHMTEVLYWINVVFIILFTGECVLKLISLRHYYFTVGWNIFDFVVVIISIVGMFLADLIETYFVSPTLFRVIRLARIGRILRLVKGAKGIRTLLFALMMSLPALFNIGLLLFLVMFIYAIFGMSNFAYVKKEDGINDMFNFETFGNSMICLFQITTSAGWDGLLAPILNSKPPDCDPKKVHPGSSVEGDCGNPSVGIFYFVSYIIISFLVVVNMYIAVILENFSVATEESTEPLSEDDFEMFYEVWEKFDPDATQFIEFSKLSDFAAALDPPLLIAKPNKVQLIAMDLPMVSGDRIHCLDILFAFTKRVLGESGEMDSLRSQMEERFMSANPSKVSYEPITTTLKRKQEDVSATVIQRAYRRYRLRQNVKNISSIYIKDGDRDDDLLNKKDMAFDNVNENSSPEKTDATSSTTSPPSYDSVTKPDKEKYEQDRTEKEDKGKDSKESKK
Sodium channel protein type 5 subunit alpha, sequence (Q14524 whole entry): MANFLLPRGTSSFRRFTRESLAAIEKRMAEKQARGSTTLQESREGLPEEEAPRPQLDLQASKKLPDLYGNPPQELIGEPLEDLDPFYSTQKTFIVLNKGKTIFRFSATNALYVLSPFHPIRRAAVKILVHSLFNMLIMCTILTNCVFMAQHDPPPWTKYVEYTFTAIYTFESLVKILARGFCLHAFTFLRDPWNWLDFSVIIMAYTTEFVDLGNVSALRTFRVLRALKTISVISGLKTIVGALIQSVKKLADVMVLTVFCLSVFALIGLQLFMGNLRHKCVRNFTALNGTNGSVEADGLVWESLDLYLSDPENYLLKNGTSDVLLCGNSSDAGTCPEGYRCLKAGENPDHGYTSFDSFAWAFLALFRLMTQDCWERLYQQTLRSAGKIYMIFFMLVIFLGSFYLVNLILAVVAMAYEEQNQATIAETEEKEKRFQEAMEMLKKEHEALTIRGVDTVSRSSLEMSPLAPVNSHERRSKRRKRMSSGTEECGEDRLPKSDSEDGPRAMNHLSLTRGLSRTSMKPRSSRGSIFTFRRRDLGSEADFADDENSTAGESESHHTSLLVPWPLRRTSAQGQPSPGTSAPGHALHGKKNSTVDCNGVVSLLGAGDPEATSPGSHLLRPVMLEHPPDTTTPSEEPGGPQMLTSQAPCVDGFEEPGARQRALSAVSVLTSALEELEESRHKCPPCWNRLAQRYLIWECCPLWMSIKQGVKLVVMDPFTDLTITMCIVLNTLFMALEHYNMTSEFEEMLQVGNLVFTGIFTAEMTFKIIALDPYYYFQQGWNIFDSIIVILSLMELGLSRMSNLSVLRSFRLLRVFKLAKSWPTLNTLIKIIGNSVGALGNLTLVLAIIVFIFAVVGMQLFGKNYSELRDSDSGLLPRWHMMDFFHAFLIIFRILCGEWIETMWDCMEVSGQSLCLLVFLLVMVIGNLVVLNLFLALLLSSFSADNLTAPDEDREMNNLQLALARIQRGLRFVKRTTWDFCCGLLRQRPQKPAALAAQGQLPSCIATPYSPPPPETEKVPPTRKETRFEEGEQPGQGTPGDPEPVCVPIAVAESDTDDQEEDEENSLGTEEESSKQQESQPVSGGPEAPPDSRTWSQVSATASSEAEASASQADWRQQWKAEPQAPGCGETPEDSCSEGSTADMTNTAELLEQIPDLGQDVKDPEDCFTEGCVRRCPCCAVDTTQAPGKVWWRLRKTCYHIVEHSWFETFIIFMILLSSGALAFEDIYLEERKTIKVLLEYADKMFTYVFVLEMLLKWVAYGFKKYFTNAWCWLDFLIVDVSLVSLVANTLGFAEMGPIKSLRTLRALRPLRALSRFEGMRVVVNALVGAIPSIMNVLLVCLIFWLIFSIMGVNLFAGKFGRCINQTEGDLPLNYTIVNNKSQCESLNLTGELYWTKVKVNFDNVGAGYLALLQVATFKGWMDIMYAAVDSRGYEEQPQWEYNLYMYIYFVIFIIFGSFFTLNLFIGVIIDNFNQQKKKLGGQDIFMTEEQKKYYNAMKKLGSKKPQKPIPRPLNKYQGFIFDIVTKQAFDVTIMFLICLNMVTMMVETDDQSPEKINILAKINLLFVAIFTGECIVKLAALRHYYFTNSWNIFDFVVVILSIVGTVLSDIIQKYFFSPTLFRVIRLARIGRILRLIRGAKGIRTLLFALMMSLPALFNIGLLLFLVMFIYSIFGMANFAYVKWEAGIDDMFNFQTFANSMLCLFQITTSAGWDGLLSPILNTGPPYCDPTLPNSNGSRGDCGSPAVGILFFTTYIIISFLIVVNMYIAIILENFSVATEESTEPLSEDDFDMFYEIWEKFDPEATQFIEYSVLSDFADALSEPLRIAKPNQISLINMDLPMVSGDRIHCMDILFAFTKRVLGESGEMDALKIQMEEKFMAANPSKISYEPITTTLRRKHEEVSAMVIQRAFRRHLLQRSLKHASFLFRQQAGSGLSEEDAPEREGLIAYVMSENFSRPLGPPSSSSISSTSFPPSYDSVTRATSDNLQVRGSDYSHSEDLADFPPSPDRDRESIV
T1 sequence (P08684 whole entry): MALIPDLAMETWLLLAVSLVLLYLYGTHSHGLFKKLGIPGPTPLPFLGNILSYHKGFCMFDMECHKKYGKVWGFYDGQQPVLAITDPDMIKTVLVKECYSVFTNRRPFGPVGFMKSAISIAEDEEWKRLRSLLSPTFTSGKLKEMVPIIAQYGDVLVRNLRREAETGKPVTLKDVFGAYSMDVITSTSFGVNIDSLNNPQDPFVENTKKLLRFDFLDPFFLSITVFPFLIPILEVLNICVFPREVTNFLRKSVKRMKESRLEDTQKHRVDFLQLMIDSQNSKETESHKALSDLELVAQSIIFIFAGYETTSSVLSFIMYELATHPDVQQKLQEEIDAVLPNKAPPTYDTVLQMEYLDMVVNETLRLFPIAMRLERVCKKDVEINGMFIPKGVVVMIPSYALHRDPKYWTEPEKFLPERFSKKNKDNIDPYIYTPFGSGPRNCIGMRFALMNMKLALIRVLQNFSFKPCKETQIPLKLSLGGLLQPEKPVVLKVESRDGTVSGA
T2 sequence (P10635 whole entry): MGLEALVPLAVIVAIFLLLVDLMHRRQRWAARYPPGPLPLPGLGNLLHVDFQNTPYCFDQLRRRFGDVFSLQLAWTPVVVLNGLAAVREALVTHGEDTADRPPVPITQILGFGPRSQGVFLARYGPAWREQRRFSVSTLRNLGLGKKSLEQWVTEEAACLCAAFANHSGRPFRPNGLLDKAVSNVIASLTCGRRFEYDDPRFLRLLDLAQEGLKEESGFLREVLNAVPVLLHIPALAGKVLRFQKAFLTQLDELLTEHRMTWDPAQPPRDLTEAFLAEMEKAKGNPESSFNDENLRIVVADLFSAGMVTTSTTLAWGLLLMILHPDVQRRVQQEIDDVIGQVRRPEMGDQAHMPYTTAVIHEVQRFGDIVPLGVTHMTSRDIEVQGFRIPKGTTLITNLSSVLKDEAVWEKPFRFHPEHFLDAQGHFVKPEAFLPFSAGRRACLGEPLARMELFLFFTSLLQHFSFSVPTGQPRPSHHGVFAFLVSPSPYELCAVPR

Take `COc1cc(C(=O)NS(C)(=O)=O)ccc1-c1cnc(Oc2cc(Cl)cc(Cl)c2)c(C#N)c1`: the microsomal CLint at 1 µM in the data set “in vitro [1]” was determined as 15 µL/min/mg; in “in vitro [3]” it was 39 µL/min/mg. This compound came in with an IC50 in data set [2] of 16.1 µM. Also, the clearance in [4] is 30 mL/min/kg. The fraction unbound at 0.75 h, 5 µM in [5] is below 0.001.
With `CC(C)COc1ncc(-c2cc(F)c(C(=O)NS(C)(=O)=O)cc2F)cc1Cl`, the IC50 is 48.6 µM at Cytochrome P450 3A4 [6]; 0.53 µM in [7]; above 50 µM on Cytochrome P450 2D6 [8]; above 50 µM on Cytochrome P450 3A4 [10]; 34.1 µM on Cytochrome P450 2C9 [11]; above 30 µM in [2]. Moreover, the IC50 on Cytochrome P450 2D6 [12] is above 50 µM; on Cytochrome P450 2C9 [13] it was 34.7 µM. Further, the values for the intrinsic clearance (microsomal CLint) at 1 µM in the data set “in vitro [1]” and in “in vitro [3]” were 22 µL/min/mg and 47 µL/min/mg, respectively. The Ki in [9] is above 30 µM.
For `CS(=O)(=O)NC(=O)c1ccc2c(Oc3ccc(Cl)c(C(F)(F)F)c3)nccc2c1`, the half-maximal inhibitory concentration (IC50) in data set [7] was found to be 0.28 µM; in data set [2], 14.4 µM. Moreover, in the data set filed under Homo sapiens, the Ratio IC50 is above 40. In data set [9], this compound came in with a Ki above 30 µM.
As for `COc1cc(C(=O)NS(C)(=O)=O)ccc1-c1cnc(Oc2cc(Cl)cc(Cl)c2)c(Cl)c1`, the IC50 was 0.036 µM in [7] and 6 µM in [2]. Also, the microsomal CLint at 1 µM in the data set “in vitro [1]” and in the data set “in vitro [3]” was below 14 µL/min/mg throughout. In [4], this compound yielded a clearance of 9.33 to 12.2 mL/min/kg. Besides, in [5], the fraction unbound at 0.75 h, 5 µM is below 0.001.
